Here are results for 8 compounds from paper PMC4495880 (Biochemical pharmacology, 2010).

Read-outs that look alike come from different tables or passages of the source.

Data set [1] can be described thus: Protease inhibitors blocking BNP inactivation by human kidney membranes. The format is biochemical. The following applies: for effect on BNP inactivation: human membranes, data not shown; for effect of inhibitor on inactivation of rat BNP1-32 by human kidney membranes: 45 min, N = 8.
Data set [2] is described as follows: Protease inhibitors blocking BNP inactivation by rat kidney membranes. The following applies: 40 μg rat kidney membranes, 45 min; cGMP bioassay; N = 8. The format is biochemical.
For data set [3] the following is noted: cited from earlier work.
Data set [4] can be described thus: Proteolysis bioassay: inactivation of BNP by human kidney membranes. It is filed as in vitro ADME. The following applies: 40 μg human kidney membranes, 45 min, 37°C; cGMP bioassay; mean, N = 8. Summed up: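 Rat BNP_1-32 incubated 45 min at 37°C with 40 μg crude human kidney membranes (diluted to 2 mg/ml in 50 mM Tris-HCl pH 7.5, 20% glycerol, 50 mM NaF). Stopped with 0.5 N perchloric acid, boiled 10 min, neutralised. Residual activity was read as cGMP (RIA) in serum-starved HEK293 cells expressing rat (1 min) or human (3 min) GC-A, with 1 mM IBMX. Remaining peptide was fitted to an untreated-peptide standard curve and expressed as % of peptide-only. Mean ± SEM, N = 8.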

The nature of data set [5]: Proteolysis bioassay: inactivation of BNP by rat kidney membranes. It is filed as in vitro ADME. The following applies: 40 μg rat kidney membranes, 45 min, 37°C; cGMP bioassay; mean, N = 4. Summed up:
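Human BNP_1-32 exposed to 40 μg crude rat kidney membranes (Tris-HCl pH 7.5/glycerol/NaF buffer, 2 mg/ml) for 45 min at 37°C. Perchloric acid stop, 10 min boil, NaOH neutralisation. Aliquot in DMEM, 25 mM HEPES pH 7.4, 1 mM IBMX applied to HEK293 cells stably expressing GC-A (rat receptor 1 min, human 3 min). cGMP by radioimmunoassay; peptide left derived from standard curve, % of starting peptide-only value. Mean ± SEM, N = 4.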

In data set [6] the test system is recombinant human meprin A and NEP. It is filed as in vitro ADME.
[7] abbreviates: 40 μg human kidney membranes, 37°C, cGMP bioassay.

Turning to `O=S(=O)(F)Cc1ccccc1` [PMSF], the “effect on BNP inactivation” value in data set [1] is “neither had an effect”. As to `CC(=O)N[C@@H](CC(C)C)C(=O)N[C@@H](CC(C)C)C(=O)N[C@H](C=O)CCCNC(=N)N` [leupeptin], the “effect of inhibitor on inactivation of rat BNP1-32 by rat kidney membranes” value in data set [2] is recorded as “had no effect”. Besides, in data set [1] (40 μg human kidney membranes, 20 min, 37°C, cGMP bioassay), the “effect of inhibitor on inactivation of human BNP1-32 by human kidney membranes” value is listed as “completely blocked activity losses”. Besides, the “effect of inhibitor on inactivation of rat BNP1-32 by human kidney membranes” value in data set [1] (setting [7]) is on record as “blocked a portion of the activity loss”. As to `CC(C)C[C@H](NP(=O)(O)O[C@@H]1O[C@@H](C)[C@H](O)[C@@H](O)[C@H]1O)C(=O)N[C@@H](Cc1c[nH]c2ccccc12)C(=O)O` [phosphoramidon], in data set [1] (setting [7]), the “effect of inhibitor on inactivation of rat BNP1-32 by human kidney membranes” value is on record as “blocked a portion of the activity loss”.

As for Atrial natriuretic peptide [ANP], the half-life in data set [3] is recorded as ~ 2 min. In the case of “CNP: natriuretic peptide, best substrate for NEP”, in data set [3] (in vivo), the half-life was ~ 2 min. As to “Rat B-type natriuretic peptide 1–32 (SQDSAFRIQERLRNSKMAHSSSCFGQKIDRIG; Brain natriuretic peptide 45; UniProt P13205 77-108, looked up, fragment) [rat BNP1-32]”, in data set [4], the bioactivity lost result is “More than 75%”. On to aprotinin, for which the “effect on BNP inactivation” value in data set [1] is listed as “neither had an effect”. In data set [5], “human B-type natriuretic peptide [human BNP1-32]” came in with an initial bioactivity lost of 48%. In addition, the half-life in data set [3] is given as ~ 20 min. In data set [6], the “additional loss of activity on longer incubation with purified enzymes” value is given as “did not result in any additional loss” and the “additional loss of activity on sequential addition of the enzymes” value is given as “did not result in any additional loss”.
